Legend:
[1] = biological target: T1, Gastric triacylglycerol lipase (Canis lupus familiaris) (UniProt P80035); test: Inhibition of recombinant dog gastric lipase preincubated for 30 mins at 25 degreeC
T1 sequence (whole entry): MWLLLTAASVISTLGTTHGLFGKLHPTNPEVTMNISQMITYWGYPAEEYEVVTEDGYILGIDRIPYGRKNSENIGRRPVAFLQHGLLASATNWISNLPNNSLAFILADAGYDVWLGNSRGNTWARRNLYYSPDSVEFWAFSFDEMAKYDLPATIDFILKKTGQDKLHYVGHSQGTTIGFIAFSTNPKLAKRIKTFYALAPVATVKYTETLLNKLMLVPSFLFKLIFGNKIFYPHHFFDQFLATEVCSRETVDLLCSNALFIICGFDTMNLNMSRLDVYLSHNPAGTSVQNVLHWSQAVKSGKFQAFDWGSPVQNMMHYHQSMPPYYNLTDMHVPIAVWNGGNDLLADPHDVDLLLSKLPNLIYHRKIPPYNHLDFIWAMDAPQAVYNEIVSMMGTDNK

[2] = organism: Homo sapiens; test: Inhibition of human pancreatic carboxylesterase at 20:1 molar excess compound concentration preincubated for 30 mins at 25 degreeC relative to control
Summary of the method: (§1)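 hCEH (1 mg/mL in 10 mM MES pH 6.5, 150 mM NaCl) pre-incubated 30 min at 25 °C with inhibitor from DMSO stock at various molar excesses, no substrate. Residual activity by pH-stat on tributyrin emulsion at 37 °C in 1 mM Tris-HCl pH 8.0, 100 mM NaCl, 5 mM CaCl2, 1 mM NaTDC. Relative to DMSO-only control; at least triplicate.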

[3] = organism: Homo sapiens; test: Inhibition of human pancreatic carboxylesterase preincubated for 30 mins at 25 degreeC; summary of the method: as §1
[4] = biological target: T1, Gastric triacylglycerol lipase (Canis lupus familiaris); test: Inhibition of recombinant dog gastric lipase preincubated for 1 hr at 25 degreeC relative to orlistat
[5] = biological target: T1, Gastric triacylglycerol lipase (Canis lupus familiaris); test: Inhibition of recombinant dog gastric lipase assessed as residual activity at 4.1 mg/ml under gastric phase at pH 5.5 using liquid test meal measured up to 30 mins relative to control; details: time min <=30
Summary of the method: (§2)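 Gastric phase: 15 mL liquid or solid test meal (506 mg TAG) premixed with 734 µL of 4.1 mg/mL DMSO stock (2.94 mg, 7.262 µmol), then DGL to 17 µg/mL final, pH 5.5, 37 °C, stirred. Samples at 1, 15, 29 min; residual DGL activity by pH-stat; lipolysis level from TLC-FID of lipid extracts. DMSO-only controls; n = 3.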

[6] = biological target: T1, Gastric triacylglycerol lipase (Canis lupus familiaris); test: Inhibition of recombinant dog gastric lipase assessed as residual activity at 4.1 mg/ml under gastric phase at pH 5.5 using solid test meal measured up to 30 mins relative to control; details: time min <=30; summary of the method: as §2
[7] = biological target: T2, Pancreatic triacylglycerol lipase (Sus scrofa) (UniProt P00591); test: Inhibition of porcine pancreatic lipase assessed as residual activity at 4.1 mg/ml under duodenal phase at pH 6.5 using solid test meal measured after 30 to 90 mins relative to control; details: time 30-90 min
T2 sequence (whole entry): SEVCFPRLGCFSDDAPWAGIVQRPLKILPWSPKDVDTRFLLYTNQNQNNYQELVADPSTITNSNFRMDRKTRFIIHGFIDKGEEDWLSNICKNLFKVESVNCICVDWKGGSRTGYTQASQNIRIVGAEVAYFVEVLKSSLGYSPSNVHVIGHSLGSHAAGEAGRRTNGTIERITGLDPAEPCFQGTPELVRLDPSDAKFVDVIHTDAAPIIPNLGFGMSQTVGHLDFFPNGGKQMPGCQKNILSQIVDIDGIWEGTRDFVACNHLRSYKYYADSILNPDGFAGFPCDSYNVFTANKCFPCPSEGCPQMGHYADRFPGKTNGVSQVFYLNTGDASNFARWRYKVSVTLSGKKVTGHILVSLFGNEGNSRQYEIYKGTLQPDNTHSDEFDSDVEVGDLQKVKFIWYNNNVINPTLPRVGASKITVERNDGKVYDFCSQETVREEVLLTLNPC

[8] = biological target: T1, Gastric triacylglycerol lipase (Canis lupus familiaris); test: Inhibition of recombinant dog gastric lipase at 4.1 mg/ml under gastric phase at pH 5.5 using liquid test meal measured up to 30 mins relative to control; details: time min <=30; summary of the method: as §2
[9] = biological target: T2, Pancreatic triacylglycerol lipase (Sus scrofa); test: Inhibition of porcine pancreatic lipase at 4.1 mg/ml under duodenal phase at pH 6.5 using liquid test meal measured after 30 to 90 mins relative to control; details: time 30-90 min
[10] = biological target: T1, Gastric triacylglycerol lipase (Canis lupus familiaris); test: Inhibition of recombinant dog gastric lipase assessed as lipolysis level at 4.1 mg/ml under gastric phase at pH 5.5 using liquid test meal measured up to 30 mins (reference value: 22.3 +/- 1.4 %); set-up: scale not given: the % may be the effect or the level left; details: time min <=30; summary of the method: as §2
[11] = biological target: T2, Pancreatic triacylglycerol lipase (Sus scrofa); test: Inhibition of porcine pancreatic lipase assessed as lipolysis level at 4.1 mg/ml under duodenal phase at pH 6.5 using liquid test meal measured at 45 mins (reference value: 58 +/- 3.1 %); set-up: scale not given: the % may be the effect or the level left

Q: What does the source list for `O=c1oc(OCCOCc2ccccc2)nn1-c1cccc(Oc2ccccc2)c1`?
A: XI50 [1]: 0.5 molar excess; inhibition [2]: 71.5%; XI50 [3]: 1.42 molar excess; fold change (FC) [4]: 11.2; Activity [5]: 0%; Activity [6]: 2.8%; Activity [7]: 94.9%; inhibition [8]: 100%; inhibition [9]: 5.6%; Activity [10]: 4.5%; Activity [11]: 48.1%
